Measured values taken from ChEMBL document CHEMBL5365542, “Difluoromethyl-1,3,4-oxadiazoles Are Selective, Mechanism-Based, and Essentially Irreversible Inhibitors of Histone Deacetylase 6” (J Med Chem, 2023).
Calls of active or inactive are those of the source. The rule behind the calls is not given here.

Key:
[1] = tested on: T1, Histone deacetylase 6 (Danio rerio), F8W4B7 [H574A]; experiment: Irreversible inhibition of Danio rerio HDAC6 H574A mutant catalytic domain 2 assessed as enzyme catalysed ring opening by measuring reduction in 2-(Benzylamino)-N'-(2,2-difluoroacetyl)pyrimidine-5-carbohydrazide formation at 100 uM incubated overnight by LC-MS analysis
T1 sequence (whole entry): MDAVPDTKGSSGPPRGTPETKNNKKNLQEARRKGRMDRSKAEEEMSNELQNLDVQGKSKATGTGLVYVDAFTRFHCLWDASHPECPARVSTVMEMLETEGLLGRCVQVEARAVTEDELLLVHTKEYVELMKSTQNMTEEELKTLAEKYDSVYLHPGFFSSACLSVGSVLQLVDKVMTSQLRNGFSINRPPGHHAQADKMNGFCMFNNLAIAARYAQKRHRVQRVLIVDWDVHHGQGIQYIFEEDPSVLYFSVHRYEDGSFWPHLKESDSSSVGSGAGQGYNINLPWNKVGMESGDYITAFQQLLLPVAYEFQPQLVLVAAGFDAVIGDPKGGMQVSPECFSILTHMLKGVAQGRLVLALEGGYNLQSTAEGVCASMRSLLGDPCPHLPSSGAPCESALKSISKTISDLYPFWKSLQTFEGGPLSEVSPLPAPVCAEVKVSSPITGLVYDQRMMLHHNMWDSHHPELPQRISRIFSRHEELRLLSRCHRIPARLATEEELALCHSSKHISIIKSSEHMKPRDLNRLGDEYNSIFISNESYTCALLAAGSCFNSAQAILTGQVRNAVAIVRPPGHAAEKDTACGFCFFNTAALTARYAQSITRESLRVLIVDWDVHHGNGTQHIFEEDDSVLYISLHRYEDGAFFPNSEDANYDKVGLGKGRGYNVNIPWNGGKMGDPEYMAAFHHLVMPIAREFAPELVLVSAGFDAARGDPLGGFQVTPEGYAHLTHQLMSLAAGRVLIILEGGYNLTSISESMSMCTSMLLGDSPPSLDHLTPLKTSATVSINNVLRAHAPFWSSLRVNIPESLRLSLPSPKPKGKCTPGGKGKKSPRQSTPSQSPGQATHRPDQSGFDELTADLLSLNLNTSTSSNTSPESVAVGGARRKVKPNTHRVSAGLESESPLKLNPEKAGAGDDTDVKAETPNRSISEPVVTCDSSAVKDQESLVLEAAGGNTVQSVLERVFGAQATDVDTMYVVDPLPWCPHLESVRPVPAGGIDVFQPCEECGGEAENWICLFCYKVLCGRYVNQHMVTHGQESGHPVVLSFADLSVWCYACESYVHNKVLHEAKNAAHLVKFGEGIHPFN
In short: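 Zebrafish HDAC6 CD2 mutants were made by site-directed mutagenesis and expressed in BL21(DE3). Enzyme at 50 μM was incubated overnight with 100 μM inhibitor in 50 mM HEPES pH 7.5, 100 mM KCl, 1 mM TCEP, 5% glycerol; an enzyme-free control was included. Protein was methanol-precipitated and filtered, and products were analysed by C18 UPLC-MS with a 2-min gradient.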

[2] = molecular target: T2, Protein deacetylase HDAC6 (Homo sapiens, UniProt Q9UBN7); experiment: Inhibition of N-terminal GST tagged human recombinant HDAC6 (1 to 1215 residues) expressed in Sf9 insect cells using Z-Lys(Ac)-AMC as fluorogenic substrate preincubated for 60 mins followed by substrate addition and measured after 90 mins by microplate reader analysis
T2 sequence (Q9UBN7 whole entry): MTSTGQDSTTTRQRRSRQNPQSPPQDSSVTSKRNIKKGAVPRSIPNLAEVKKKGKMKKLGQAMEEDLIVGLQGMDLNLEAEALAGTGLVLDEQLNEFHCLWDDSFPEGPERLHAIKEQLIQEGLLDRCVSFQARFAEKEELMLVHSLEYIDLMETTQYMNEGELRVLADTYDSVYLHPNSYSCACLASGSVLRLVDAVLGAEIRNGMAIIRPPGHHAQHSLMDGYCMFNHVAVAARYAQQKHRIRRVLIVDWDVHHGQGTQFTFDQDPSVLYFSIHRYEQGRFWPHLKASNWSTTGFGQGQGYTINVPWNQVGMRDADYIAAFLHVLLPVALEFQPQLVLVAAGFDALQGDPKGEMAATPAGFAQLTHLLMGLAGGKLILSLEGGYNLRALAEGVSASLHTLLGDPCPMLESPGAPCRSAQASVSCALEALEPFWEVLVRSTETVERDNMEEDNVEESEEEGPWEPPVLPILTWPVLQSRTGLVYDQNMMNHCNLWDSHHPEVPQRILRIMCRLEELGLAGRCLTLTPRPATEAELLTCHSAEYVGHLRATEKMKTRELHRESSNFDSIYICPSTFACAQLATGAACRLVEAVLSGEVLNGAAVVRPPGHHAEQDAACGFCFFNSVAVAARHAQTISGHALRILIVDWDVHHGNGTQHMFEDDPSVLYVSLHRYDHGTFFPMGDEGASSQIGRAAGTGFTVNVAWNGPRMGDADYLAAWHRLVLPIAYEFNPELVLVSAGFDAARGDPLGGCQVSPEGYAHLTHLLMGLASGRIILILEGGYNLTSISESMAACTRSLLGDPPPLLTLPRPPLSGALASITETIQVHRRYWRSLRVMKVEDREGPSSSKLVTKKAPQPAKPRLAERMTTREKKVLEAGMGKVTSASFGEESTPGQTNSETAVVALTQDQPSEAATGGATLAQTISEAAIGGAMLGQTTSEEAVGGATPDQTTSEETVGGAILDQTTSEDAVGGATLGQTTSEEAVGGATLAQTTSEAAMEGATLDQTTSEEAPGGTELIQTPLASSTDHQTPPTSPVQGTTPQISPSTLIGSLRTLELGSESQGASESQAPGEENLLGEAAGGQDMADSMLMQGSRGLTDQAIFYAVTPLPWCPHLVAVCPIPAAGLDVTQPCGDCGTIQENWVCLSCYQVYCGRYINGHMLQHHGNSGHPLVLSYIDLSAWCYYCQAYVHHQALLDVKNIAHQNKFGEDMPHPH

Row | Compound | inhibition [1] | IC50 [2]
1 | FC(F)c1nnc(-c2cnc(NCc3ccccc3)nc2)o1 | Active | 193 nM
2 | FC(F)(F)c1nnc(-c2cnc(NCc3ccccc3)nc2)o1 | Active | 531 nM
